# ChEMBL document CHEMBL1130095, “Synthesis of analogs of 2-methoxyestradiol with enhanced inhibitory effects on tubulin polymerization and cancer cell growth” (J Med Chem, 1997)
# Tests used:
# DU-145 = assay: The In vitro cytotoxicity value corresponding to 50% growth inhibition against DU-145 (prostate) cell line.; type: functional; details: Homo sapiens
# HCT-116 [1] = assay: In vitro cytotoxicity value corresponding to 50% growth inhibition against HCT116 (colon) cell line.; type: functional; details: Homo sapiens
# HOP-62 [2] = assay: In vitro cytotoxicity value corresponding to 50% growth inhibition against HOP-62(non small cell lung) cell line.; type: functional; details: Homo sapiens
# [3] = test system: Panel (Carcinoma cell lines); assay: Mean graph midpoint for growth inhibition of all human cancer cell lines; type: functional
# MDA-MB-435 = assay: In vitro cytotoxicity value corresponding to 50% growth inhibition against MDA-MB-435 (breast) cell line.; type: functional; details: Homo sapiens
# OVCAR-3 = assay: In vitro cytotoxicity value corresponding to 50% growth inhibition against OVCAR-3 (ovarian) cell line.; type: functional; details: Homo sapiens
# SF-539 = assay: The In vitro cytotoxicity corresponding to 50% growth inhibition against […] (central nervous system) cell line.; type: functional; details: Homo sapiens
# SN12C = assay: In vitro cytotoxicity value corresponding to 50% growth inhibition against SN12C (renal) cell line.; type: functional; details: Homo sapiens
# Tubulin [4] = biological target: T1, Tubulin (Bos taurus, UniProt Q6B856+Q862L2+Q862F3); assay: Evaluated for inhibition of tubulin polymerization.; type: functional
# How it was run: (§1)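 Electrophoretically homogeneous bovine brain tubulin at 1.2 mg/mL (12 µM), preincubated at 26 °C with varying compound concentrations, then chilled on ice before GTP was added. Assembly was followed at 26 °C by turbidity at 350 nm, and the extent was read at 20 min. IC50 was derived graphically from at least two independent assays.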
# [5] = biological target: Tubulin beta chain (Bos taurus) (UniProt Q6B856); assay: Evaluated for % inhibition of colchicine binding to tubulin.; parameters: concentration or dose not given beside the values; details: concentration not given here
# How it was run: (§2)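 Mixtures held 1.0 µM bovine brain tubulin (0.1 mg/mL), 5.0 µM [³H]colchicine and 50 µM inhibitor, incubated 10 min at 37 °C. Bound-colchicine inhibition is given as percent, from triplicate samples in each experiment.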
# UACC-62 = assay: In vitro cytotoxicity value corresponding to 50% growth inhibition against UACC-62(melanoma) cell line.; type: functional; details: Homo sapiens
# [6] = biological target: Estrogen receptor (Rattus norvegicus) (UniProt P06211+Q62986); assay: Relative binding affinity for estrogen receptor using a tritium labeled estrogen as the tracer and immature rat uterine cytosol; type: protein assay; details: Uterus
# How it was run: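 Competitive radiometric binding with a tritiated estrogen tracer and immature rat uterine cytosol as receptor source, incubated at 0 °C for 18 or 20 h. […] Coefficient of variation between replicate experiments is typically below 30%.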
# Tubulin [7] = biological target: T1, Tubulin; assay: The compound was evaluated for inhibition of tubulin polymerization, which is purified from bovine brain; type: functional; how it was run: as §1
# Tubulin (Bos taurus) = Tubulin (Bos taurus) (UniProt Q6B856+Q862L2+Q862F3); assay: The compound was evaluated for inhibition of colchicine binding to tubulin.; type: protein assay; details: concentration not given here; how it was run: as §2
# HCT-116 [8] = assay: The In vitro cytotoxicity value is the concentration of the compound corresponding to 50% growth inhibition againstHCT-116 (colon) cell line.; type: functional; details: Homo sapiens
# HOP-62 [9] = assay: The In vitro cytotoxicity value is the concentration corresponding to 50% growth inhibition against HOP-62 (non small cell lung) cell line.; type: functional; details: Homo sapiens
# Chain of Tubulin beta chain (Bos taurus) (Q6B856 whole entry): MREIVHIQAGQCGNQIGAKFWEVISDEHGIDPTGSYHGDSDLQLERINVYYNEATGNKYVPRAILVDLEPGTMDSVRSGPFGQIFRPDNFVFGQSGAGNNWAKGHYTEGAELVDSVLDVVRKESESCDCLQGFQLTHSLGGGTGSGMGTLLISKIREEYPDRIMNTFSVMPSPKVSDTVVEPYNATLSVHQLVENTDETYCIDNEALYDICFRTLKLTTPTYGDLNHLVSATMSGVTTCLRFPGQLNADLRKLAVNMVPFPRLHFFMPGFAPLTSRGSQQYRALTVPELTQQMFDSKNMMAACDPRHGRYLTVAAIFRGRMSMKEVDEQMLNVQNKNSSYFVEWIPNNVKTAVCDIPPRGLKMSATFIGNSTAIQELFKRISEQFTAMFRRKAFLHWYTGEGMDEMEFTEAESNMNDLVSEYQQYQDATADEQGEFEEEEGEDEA
SMILES,GI50 (DU-145),GI50 (HCT-116 [1]),GI50 (HOP-62 [2]),GI50 [3],GI50 (MDA-MB-435),GI50 (OVCAR-3),GI50 (SF-539),GI50 (SN12C),IC50 (Tubulin [4]),inhibition [5],GI50 (UACC-62),relative binding affinity (RBA) [6],IC50 (Tubulin [7]),inhibition (Tubulin (Bos taurus)),GI50 (HCT-116 [8]),GI50 (HOP-62 [9])
CCOc1cc2c(cc1O)CC[C@@H]1[C@@H]2CC[C@]2(C)[C@@H](O)CC[C@@H]12,0.065 µM,0.026 µM,0.018 µM,0.076 µM,< 0.01 µM,0.016 µM,0.014 µM,0.039 µM,1.3 µM,51%,0.016 µM,,,,,
C[C@]12CC[C@@H]3c4cc(OCC(F)(F)F)c(O)cc4/C(=N\O)C[C@H]3[C@@H]1CC[C@@H]2O,0.049 µM,0.031 µM,0.017 µM,0.066 µM,0.01 µM,0.016 µM,0.021 µM,0.045 µM,,,0.015 µM,0.007,2.3 µM,28%,,
CC#Cc1cc2c(cc1O)CC[C@@H]1[C@@H]2CC[C@]2(C)[C@@H](O)CC[C@@H]12,3.6 µM,0.48 µM,1.7 µM,1.7 µM,0.13 µM,0.34 µM,0.95 µM,6.9 µM,4.8 µM,11%,0.5 µM,,,,,
CCOc1cc2c(cc1O)CC[C@@H]1[C@@H]2CC[C@]2(C)[C@@H](OS(=O)O[C@H]3CC[C@H]4[C@@H]5CCc6cc(O)c(OCC)cc6[C@H]5CC[C@]34C)CC[C@@H]12,1.1 µM,0.49 µM,0.83 µM,1.1 µM,0.22 µM,0.27 µM,0.57 µM,2.6 µM,5.9 µM,24%,1.3 µM,,,,,
CCOc1cc2c(cc1O)[C@@H](O)C[C@@H]1[C@@H]2CC[C@]2(C)[C@@H](O)CC[C@@H]12,0.71 µM,0.35 µM,,0.83 µM,5.4 µM,0.35 µM,,0.66 µM,2.9 µM,12%,0.28 µM,,,,,
CCOc1cc2c(cc1O)/C(=N\N)C[C@@H]1[C@@H]2CC[C@]2(C)[C@@H](O)CC[C@@H]12,17 µM,2.1 µM,1.2 µM,4.2 µM,6.5 µM,5.4 µM,2.8 µM,17 µM,4.3 µM,9.6%,0.88 µM,,,,,
CCOc1cc2c(cc1O)C(=O)C[C@@H]1[C@@H]2CC[C@]2(C)[C@@H](O)CC[C@@H]12,0.17 µM,0.02 µM,0.03 µM,0.13 µM,< 0.01 µM,0.63 µM,0.71 µM,0.18 µM,4.1 µM,19%,0.01 µM,,,,,
CCOc1cc2c(cc1O)/C(=N\O)C[C@@H]1[C@@H]2CC[C@]2(C)[C@@H](O)CC[C@@H]12,0.026 µM,0.011 µM,0.011 µM,0.079 µM,0.01 µM,0.017 µM,0.013 µM,0.021 µM,,,0.017 µM,< 0.001,1.1 µM,63%,,
CC(=O)Oc1cc2c(cc1OCC(F)(F)F)[C@H]1CC[C@]3(C)[C@@H](OC(C)=O)CC[C@H]3[C@@H]1CC2=O,20 µM,21 µM,20 µM,20 µM,18 µM,24 µM,23 µM,20 µM,> 40 µM,,18 µM,,,,,
C[C@]12CC[C@@H]3c4cc(OCC(F)(F)F)c(O)cc4CC[C@H]3[C@@H]1CC[C@@H]2O,7 µM,3.2 µM,12 µM,2.6 µM,0.28 µM,0.46 µM,1.4 µM,4.5 µM,1.5 µM,11%,2.3 µM,,,,,
CCOc1cc2c(cc1O)/C(=N\NS(=O)(=O)c1ccc(C)cc1)C[C@@H]1[C@@H]2CC[C@]2(C)[C@@H](O)CC[C@@H]12,15 µM,6.7 µM,5.1 µM,6.2 µM,,3.2 µM,3.5 µM,12 µM,> 40 µM,,,,,,,
C[C@]12CC[C@@H]3c4cc(Br)c(O)c(Br)c4CC[C@H]3[C@@H]1CC[C@@H]2O,40 µM,,,25 µM,27 µM,17 µM,21 µM,28 µM,> 40 µM,,17 µM,,,,20 µM,
COc1cc2c(cc1O)CC[C@@H]1[C@@H]2CC[C@]2(C)[C@@H](O)CC[C@@H]12 [2-METHOXYESTRADIOL],1.8 µM,,,1.3 µM,0.08 µM,0.21 µM,0.32 µM,0.95 µM,3.1 µM,19%,0.36 µM,0.245,,,0.47 µM,0.7 µM
CCOc1cc2c(c(OCC)c1O)CC[C@@H]1[C@@H]2CC[C@]2(C)[C@@H](O)CC[C@@H]12,3.3 µM,0.8 µM,1.3 µM,2.7 µM,0.2 µM,0.09 µM,,4.8 µM,8.8 µM,1.5%,,,,,,
Cc1cc2cc3c(cc2o1)CC[C@@H]1[C@@H]3CC[C@]2(C)[C@@H](O)CC[C@@H]12,17 µM,0.51 µM,,14 µM,23 µM,18 µM,14 µM,16 µM,> 40 µM,,16 µM,,,,,19 µM
CCOc1cc2c(cc1O)C=CC1C2CC[C@@]2(C)C1CC[C@@H]2O (stereo partly drawn),2.1 µM,1.1 µM,3.9 µM,3.8 µM,0.34 µM,1.9 µM,2 µM,4.6 µM,4.4 µM,8.6%,4.8 µM,,,,,
CC(=O)Oc1cc2c(cc1OC(C)=O)[C@H]1CC[C@]3(C)[C@@H](OC(C)=O)CC[C@H]3[C@@H]1CC2,3.2 µM,5.1 µM,4.8 µM,3.7 µM,0.32 µM,6.4 µM,3.5 µM,5.1 µM,> 40 µM,,2.5 µM,,,,,
CCOc1cc2c(cc1O)/C(=N\OC)C[C@@H]1[C@@H]2CC[C@]2(C)[C@@H](O)CC[C@@H]12,0.33 µM,0.049 µM,0.11 µM,0.27 µM,0.029 µM,0.026 µM,,0.39 µM,,,0.052 µM,< 0.001,1.4 µM,34%,,
CCOc1cc2c(cc1O)CC[C@@H]1[C@@H]2CC[C@]2(C)[C@@H](N)CC[C@@H]12.Cl,1.9 µM,3.2 µM,11 µM,3.3 µM,1.7 µM,1.3 µM,4 µM,5.2 µM,> 40 µM,,3.6 µM,,,,,
CCOc1cc2c(cc1O)C(N)C[C@@H]1[C@@H]2CC[C@]2(C)[C@@H](O)CC[C@@H]12 (stereo partly drawn),> 100 µM,40 µM,26 µM,40 µM,16 µM,45 µM,,59 µM,> 40 µM,,19 µM,,,,,
